How the values were obtained:
Assay type in all cases: functional
SN12C = assay: Growth inhibition of human SN12C cells at 10 uM incubated for 48 hrs by sulforhodamine B assay relative to control; conditions: read-out: GI
Method in brief: (§1)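 NCI single-dose screen: cells grown in RPMI 1640 with 5% FBS and 2 mM L-glutamine, plated at 5,000–40,000 cells/well and preincubated 24 h at 37 °C, 5% CO2. Compounds taken from DMSO stock and tested at final 10 µM for 48 h. Cells fixed with TCA, stained with 0.4% SRB, absorbance read at 515 nm. Percentage growth calculated against untreated controls; controls held DMSO at the same dilution.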

SK-OV-3 = assay: Growth inhibition of human SKOV3 cells at 10 uM incubated for 48 hrs by sulforhodamine B assay relative to control; conditions: SK-OV-3, 48 h, read-out: GI; method in brief: as §1
NCI-H23 = assay: Growth inhibition of human NCI-H23 cells at 10 uM incubated for 48 hrs by sulforhodamine B assay relative to control; conditions: NCI-H23, 48 h, read-out: GI
Method in brief: (§2)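 Single-dose screen at 10 μM final: cells in RPMI 1640, 5% FBS, 2 mM L-glutamine, plated 5,000–40,000/well, preincubated 24 h at 37°C, 5% CO2; drug 48 h; adherent cells fixed with 10% TCA, suspension cells with 16% TCA; SRB stain, absorbance 515 nm; percentage growth versus untreated control, with time-zero plates.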

K562 = assay: Growth inhibition of human K562 cells at 10 uM incubated for 48 hrs by sulforhodamine B assay relative to control; conditions: K562, 48 h, read-out: GI; method in brief: as §2
SK-MEL-28 = assay: Growth inhibition of human SK-MEL-28 cells at 10 uM incubated for 48 hrs by sulforhodamine B assay relative to control; conditions: SK-MEL-28, 48 h, read-out: GI; method in brief: as §1
UACC-62 = assay: Growth inhibition of human UACC62 cells at 10 uM incubated for 48 hrs by sulforhodamine B assay relative to control; conditions: UACC-62, 48 h, read-out: GI; method in brief: as §1
U-251 = assay: Growth inhibition of human U251 cells at 10 uM incubated for 48 hrs by sulforhodamine B assay relative to control; conditions: U-251, 48 h, read-out: GI; method in brief: as §1
BT-549 = assay: Growth inhibition of human BT549 cells at 10 uM incubated for 48 hrs by sulforhodamine B assay relative to control; conditions: BT-549, 48 h, read-out: GI; method in brief: as §2
OVCAR-3 = assay: Growth inhibition of human OVCAR3 cells at 10 uM incubated for 48 hrs by sulforhodamine B assay relative to control; conditions: OVCAR-3, 48 h, read-out: GI; method in brief: as §2
ACHN = assay: Growth inhibition of human ACHN cells at 10 uM incubated for 48 hrs by sulforhodamine B assay relative to control; conditions: read-out: GI; method in brief: as §2
RPMI-8226 = assay: Growth inhibition of human RPMI8226 cells at 10 uM incubated for 48 hrs by sulforhodamine B assay relative to control; conditions: RPMI-8226, 48 h, read-out: GI; method in brief: as §2
SNB-19 = assay: Growth inhibition of human SNB19 cells at 10 uM incubated for 48 hrs by sulforhodamine B assay relative to control; conditions: SNB-19, 48 h, read-out: GI; method in brief: as §1
MDA-MB-468 = assay: Growth inhibition of human MDA-MB-468 cells at 10 uM incubated for 48 hrs by sulforhodamine B assay relative to control; conditions: MDA-MB-468, 48 h, read-out: GI; method in brief: as §2
SK-MEL-2 = assay: Growth inhibition of human SK-MEL-2 cells at 10 uM incubated for 48 hrs by sulforhodamine B assay relative to control; conditions: SK-MEL-2, 48 h, read-out: GI; method in brief: as §1
UACC-257 = assay: Growth inhibition of human UACC257 cells at 10 uM incubated for 48 hrs by sulforhodamine B assay relative to control; conditions: UACC-257, 48 h, read-out: GI; method in brief: as §1
PC-3 = assay: Growth inhibition of human PC3 cells at 10 uM incubated for 48 hrs by sulforhodamine B assay relative to control; conditions: PC-3, 48 h, read-out: GI; method in brief: as §2
NCI/ADR-RES = assay: Growth inhibition of human NCI/ADR-RES cells at 10 uM incubated for 48 hrs by sulforhodamine B assay relative to control; conditions: read-out: GI; method in brief: as §2
SR = assay: Growth inhibition of human SR cells at 10 uM incubated for 48 hrs by sulforhodamine B assay relative to control; conditions: read-out: GI; method in brief: as §1
A549 = assay: Growth inhibition of human A549/ATCC cells at 10 uM incubated for 48 hrs by sulforhodamine B assay relative to control; conditions: A549, 48 h, read-out: GI; method in brief: as §2
MDA-MB-231 = assay: Growth inhibition of human MDA-MB-231 cells at 10 uM incubated for 48 hrs by sulforhodamine B assay relative to control; conditions: MDA-MB-231, 48 h, read-out: GI; method in brief: as §2
OVCAR-8 = assay: Growth inhibition of human OVCAR8 cells at 10 uM incubated for 48 hrs by sulforhodamine B assay relative to control; conditions: OVCAR-8, 48 h, read-out: GI; method in brief: as §2
SF-539 = assay: Growth inhibition of human SF539 cells at 10 uM incubated for 48 hrs by sulforhodamine B assay relative to control; conditions: SF-539, 48 h, read-out: GI; method in brief: as §1
DU-145 = assay: Growth inhibition of human DU145 cells at 10 uM incubated for 48 hrs by sulforhodamine B assay relative to control; conditions: DU-145, 48 h, read-out: GI; method in brief: as §2
T47D = assay: Growth inhibition of human T47D cells at 10 uM incubated for 48 hrs by sulforhodamine B assay relative to control; conditions: read-out: GI; method in brief: as §1
SW-620 = assay: Growth inhibition of human SW620 cells at 10 uM incubated for 48 hrs by sulforhodamine B assay relative to control; conditions: SW-620, 48 h, read-out: GI; method in brief: as §1
EKVX = assay: Growth inhibition of human EKVX cells at 10 uM incubated for 48 hrs by sulforhodamine B assay relative to control; conditions: read-out: GI; method in brief: as §2
NCI-H226 = assay: Growth inhibition of human NCI-H226 cells at 10 uM incubated for 48 hrs by sulforhodamine B assay relative to control; conditions: NCI-H226, 48 h, read-out: GI; method in brief: as §2
Malme-3M = assay: Growth inhibition of human MALME-3M cells at 10 uM incubated for 48 hrs by sulforhodamine B assay relative to control; conditions: read-out: GI; method in brief: as §2
CAKI-1 = assay: Growth inhibition of human Caki1 cells at 10 uM incubated for 48 hrs by sulforhodamine B assay relative to control; conditions: CAKI-1, 48 h, read-out: GI; method in brief: as §2
HOP-62 = assay: Growth inhibition of human HOP62 cells at 10 uM incubated for 48 hrs by sulforhodamine B assay relative to control; conditions: HOP-62, 48 h, read-out: GI; method in brief: as §2

Row | Compound | inhibition of growth at 10 µM (SN12C) [%] | inhibition of growth at 10 µM (SK-OV-3) [%] | inhibition of growth at 10 µM (NCI-H23) [%] | inhibition of growth at 10 µM (K562) [%] | inhibition of growth at 10 µM (UACC-62) [%] | inhibition of growth at 10 µM (U-251) [%] | inhibition of growth at 10 µM (BT-549) [%] | inhibition of growth at 10 µM (OVCAR-3) [%] | inhibition of growth at 10 µM (ACHN) [%] | inhibition of growth at 10 µM (RPMI-8226) [%] | inhibition of growth at 10 µM (SNB-19) [%] | inhibition of growth at 10 µM (MDA-MB-468) [%] | inhibition of growth at 10 µM (SK-MEL-2) [%] | inhibition of growth at 10 µM (UACC-257) [%] | inhibition of growth at 10 µM (PC-3) [%] | inhibition of growth at 10 µM (NCI/ADR-RES) [%] | inhibition of growth at 10 µM (SR) [%] | inhibition of growth at 10 µM (A549) [%] | inhibition of growth at 10 µM (MDA-MB-231) [%] | inhibition of growth at 10 µM (OVCAR-8) [%] | other results
1 | CCOC(=O)C1=C(C)NC(SCc2nnc(-c3ccc(C)cc3)o2)=NC1c1ccc(F)cc1 (centres undefined) | 19.9 | < 10 | < 10 | 14.7 | 17.1 | 15.1 | 12.8 | < 10 | 19 | 27.2 | 10.1 | 18.1 | < 10 | < 10 | 26.8 | < 10 | 26.5 | 17.3 | 14.7 | 17.8 | inhibition of growth at 10 µM (SK-MEL-28): < 10%; inhibition of growth at 10 µM (SF-539): < 10%; inhibition of growth at 10 µM (DU-145): < 10%; inhibition of growth at 10 µM (T47D): 32.6%; inhibition of growth at 10 µM (SW-620): < 10%; inhibition of growth at 10 µM (EKVX): < 10%; inhibition of growth at 10 µM (NCI-H226): 10.1%; inhibition of growth at 10 µM (Malme-3M): < 10%; inhibition of growth at 10 µM (CAKI-1): 24.7%; inhibition of growth at 10 µM (HOP-62): < 10%
2 | CCOC(=O)C1=C(C)NC(SCc2nnc(-c3ccc(Cl)cc3)o2)=NC1c1ccccc1 (centres undefined) | 14.8 | 25.6 | < 10 | 25.2 | 34.9 | 21.2 | 42.7 | < 10 | < 10 | 27.3 | 11.7 | 14.7 | 34.5 | 25.9 | 42.2 | < 10 | 24.9 | 29 | < 10 | 20.4 | inhibition of growth at 10 µM (SK-MEL-28): < 10%; inhibition of growth at 10 µM (SF-539): < 10%; inhibition of growth at 10 µM (DU-145): < 10%; inhibition of growth at 10 µM (T47D): 53.8%; inhibition of growth at 10 µM (SW-620): < 10%; inhibition of growth at 10 µM (EKVX): 14.8%; inhibition of growth at 10 µM (NCI-H226): 11.4%; inhibition of growth at 10 µM (Malme-3M): < 10%; inhibition of growth at 10 µM (CAKI-1): 22.3%; inhibition of growth at 10 µM (HOP-62): 27.8%
3 | COc1ccc(-c2nnc(CSC3=NC(c4ccc(F)cc4)C(C(C)=O)=C(C)N3)o2)cc1 (centres undefined) | < 10 | 18.3 | < 10 | < 10 | 10.8 | 15.3 | < 10 | < 10 | < 10 | 14 | 13.4 | < 10 | < 10 | < 10 | 18.7 | < 10 | 13.3 | 15.6 | 14.4 | < 10 | inhibition of growth at 10 µM (SK-MEL-28): < 10%; inhibition of growth at 10 µM (SF-539): < 10%; inhibition of growth at 10 µM (DU-145): < 10%; inhibition of growth at 10 µM (T47D): 28.9%; inhibition of growth at 10 µM (SW-620): < 10%; inhibition of growth at 10 µM (EKVX): < 10%; inhibition of growth at 10 µM (NCI-H226): < 10%; inhibition of growth at 10 µM (Malme-3M): 12.3%; inhibition of growth at 10 µM (CAKI-1): 29.9%; inhibition of growth at 10 µM (HOP-62): 19.4%
4 | CC(=O)C1=C(C)NC(SCc2nnc(-c3ccc(C)cc3)o2)=NC1c1ccc(F)cc1 (centres undefined) | < 10 | < 10 | < 10 | < 10 | 15.4 | < 10 | 13.9 | < 10 | < 10 | 16.3 | < 10 | < 10 | < 10 | < 10 | 14.7 | < 10 | 19.1 | < 10 | < 10 | < 10 | inhibition of growth at 10 µM (SF-539): < 10%; inhibition of growth at 10 µM (DU-145): < 10%; inhibition of growth at 10 µM (T47D): 25.6%; inhibition of growth at 10 µM (SW-620): < 10%; inhibition of growth at 10 µM (EKVX): < 10%; inhibition of growth at 10 µM (NCI-H226): 10.4%; inhibition of growth at 10 µM (Malme-3M): < 10%; inhibition of growth at 10 µM (CAKI-1): 12%; inhibition of growth at 10 µM (HOP-62): < 10%
